In ChEMBL document CHEMBL1130391, “Novel agonists of 5HT2C receptors. Synthesis and biological evaluation of substituted 2-(indol-1-yl)-1-methylethylamines and 2-(indeno[1,2-b]pyrrol-1-yl)-1-methylethylamines. Improved therapeutics for obsessive compulsive disorder” (J Med Chem, 1997):
Active and inactive are the calls of the source. The rule behind the calls is not given here.

Legend:
[1] = molecular target: T1, 5-hydroxytryptamine receptor 2C (Rattus norvegicus) (UniProt P08909); assay: Induction of penile erection in rats after subcutaneous administration, indicative of 5-HT 2c receptor activation; type: functional, organism-based
T1 sequence (whole entry): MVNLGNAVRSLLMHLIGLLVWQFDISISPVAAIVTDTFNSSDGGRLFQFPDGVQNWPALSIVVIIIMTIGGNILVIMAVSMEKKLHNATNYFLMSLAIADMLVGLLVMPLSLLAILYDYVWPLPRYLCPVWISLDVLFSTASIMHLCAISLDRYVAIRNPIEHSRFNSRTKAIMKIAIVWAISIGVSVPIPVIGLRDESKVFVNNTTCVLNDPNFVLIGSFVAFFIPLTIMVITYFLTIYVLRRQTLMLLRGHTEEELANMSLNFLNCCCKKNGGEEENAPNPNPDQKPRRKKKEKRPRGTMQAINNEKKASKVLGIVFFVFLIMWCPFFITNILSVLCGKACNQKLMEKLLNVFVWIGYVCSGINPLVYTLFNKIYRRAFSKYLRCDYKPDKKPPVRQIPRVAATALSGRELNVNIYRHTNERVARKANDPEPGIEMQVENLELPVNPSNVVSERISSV
Method in brief: (§1)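 Male erection counts in RORO rats, 8 per dose, over 45 min. Drug is given in 0.3% Tween-80 in saline, sc at 5 mL/kg or orally at 10 mL/kg. Vehicle controls are included, and doses are expressed as salt weight. ED₅₀ by probit analysis, or the approximate dose at which half the rats respond.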

[2] = molecular target: T1, 5-hydroxytryptamine receptor 2C (Rattus norvegicus); assay: Intrinsic 5-HT 2c receptor activity as induced IP3 turnover in vitro in rat choroid plexus; type: functional, tissue-based
Method in brief: (§2)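 Rat choroid plexus preloaded with [³H]myoinositol for 1 h at 37 °C in oxygenated Krebs. LiCl 10 mM and pargyline 10 µM added, then compound 10 min later. Six concentrations, top 0.1 mM, incubated 0.5 h at 37 °C. Stopped with HClO₄/EDTA, then IP₃ isolated. Three measures per point. Intrinsic activity is the maximum relative to 10 µM 5HT.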

[3] = molecular target: T2, 5-hydroxytryptamine receptor 2C (Rattus norvegicus, UniProt P08909); assay: Efficacy (pEC50) was evaluated for 5-HT2C receptor-mediated stimulation of IP3 formation in vitro in choroid plexus of the rat; type: functional, tissue-based; method in brief: as §2
T2 sequence (P08909 whole entry): T1 sequence (whole entry)

[4] = molecular target: T3, 5-hydroxytryptamine receptor 2C (Homo sapiens, UniProt P28335); assay: Binding affinity against human 5-hydroxytryptamine 2C receptor using displacement of [3H]DOB
T3 sequence (P28335 whole entry): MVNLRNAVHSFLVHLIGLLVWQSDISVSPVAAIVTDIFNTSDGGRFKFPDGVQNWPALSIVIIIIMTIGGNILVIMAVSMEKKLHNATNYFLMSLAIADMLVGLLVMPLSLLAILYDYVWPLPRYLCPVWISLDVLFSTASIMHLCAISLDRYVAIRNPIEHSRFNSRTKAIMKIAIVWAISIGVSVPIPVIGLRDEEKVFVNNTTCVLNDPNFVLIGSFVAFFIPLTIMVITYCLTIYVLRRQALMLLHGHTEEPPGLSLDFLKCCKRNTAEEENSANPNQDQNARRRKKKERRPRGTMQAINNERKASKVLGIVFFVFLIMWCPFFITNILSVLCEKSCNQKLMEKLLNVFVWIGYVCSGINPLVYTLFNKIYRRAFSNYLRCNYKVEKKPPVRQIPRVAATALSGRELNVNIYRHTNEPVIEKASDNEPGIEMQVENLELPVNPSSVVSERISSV

[5] = molecular target: 5-hydroxytryptamine receptor 2A (Homo sapiens, UniProt P28223); assay: Binding affinity against human 5-hydroxytryptamine 2A receptor using displacement of [3H]5-HT
5-hydroxytryptamine receptor 2A, sequence (P28223 whole entry): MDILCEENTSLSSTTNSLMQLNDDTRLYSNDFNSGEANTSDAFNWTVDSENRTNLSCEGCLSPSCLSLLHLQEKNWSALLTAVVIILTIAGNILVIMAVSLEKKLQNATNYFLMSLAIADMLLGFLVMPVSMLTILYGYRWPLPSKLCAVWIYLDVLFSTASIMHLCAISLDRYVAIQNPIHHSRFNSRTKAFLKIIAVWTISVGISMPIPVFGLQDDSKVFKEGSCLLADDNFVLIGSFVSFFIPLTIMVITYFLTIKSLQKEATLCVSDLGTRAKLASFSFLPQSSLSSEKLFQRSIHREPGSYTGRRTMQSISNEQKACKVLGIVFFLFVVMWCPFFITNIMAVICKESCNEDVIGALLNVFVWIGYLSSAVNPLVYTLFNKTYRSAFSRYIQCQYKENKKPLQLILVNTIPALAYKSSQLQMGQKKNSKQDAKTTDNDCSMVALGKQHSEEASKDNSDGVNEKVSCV

[6] = molecular target: T1, 5-hydroxytryptamine receptor 2C (Rattus norvegicus); assay: Induction of penile erection in rats following p.o. administration, indicative of 5-HT 2c receptor activation; type: functional, organism-based; method in brief: as §1
Rattus norvegicus [7] = assay: Compound was tested in schedule induced polydipsia in rats expressed as %maximum suppression at minimum effective dose of 1 mg/kg intraperitoneally; type: functional; details: route intraperitoneal
Rattus norvegicus [8] = assay: Compound was tested in schedule induced polydipsia in rats expressed as %maximum suppression at minimum effective dose of 3 mg/kg intraperitoneally; type: functional; details: route intraperitoneal
Rattus norvegicus [9] = assay: Compound was tested in schedule induced polydipsia in rats expressed as %maximum suppression at minimum effective dose of 10 mg/kg intraperitoneally; type: functional; details: route intraperitoneal
Rattus norvegicus [10] = assay: Compound was tested in schedule induced polydipsia in rats expressed as %maximum suppression at minimum effective dose of 30 mg/kg intraperitoneally; type: functional; details: route intraperitoneal
[11] = molecular target: T1, 5-hydroxytryptamine receptor 2C (Rattus norvegicus); assay: Efficacy (pEC50) was evaluated for 5-HT2C receptor-mediated stimulation of IP3 formation in vitro in choroid plexus of the rat; inactive; type: functional, tissue-based; method in brief: as §2
[12] = molecular target: T1, 5-hydroxytryptamine receptor 2C (Rattus norvegicus); assay: The compound was tested for induction of penile erection in rats after peroral administration; Inactive; type: functional, organism-based; method in brief: as §1

Structure (SMILES) | ED50 [1] [mg/kg] | Efficacy [2] | EC50 [3] [nM] | Ki [4] [nM] | Ki [5] [nM] | ED50 [6] [mg/kg] | Max suppression (Rattus norvegicus [7]) [%] | Max suppression (Rattus norvegicus [8]) [%] | Max suppression (Rattus norvegicus [9]) [%] | Max suppression (Rattus norvegicus [10]) [%] | Log EC50 [11] | ED50 [12]
COc1cccc2c1ccn2CC(C)N (stereo not given) | > 10 | 0.3 | 12600 | 126 | – | – | – | – | – | – | – | –
CC(N)Cn1ccc2cc(Br)ccc21 (stereo not given) | 4 | 0.8 | 2000 | 3.98 | 158 | > 30 | – | – | – | – | – | –
COc1ccc2c(c1)-c1c(ccn1CC(C)N)C2(C)C (stereo not given) | 0.5 | 1 | 100 | 0.398 | 10 | 10 | -75 | – | – | – | – | –
CC(N)Cn1ccc2cc(Cl)ccc21 (stereo not given) | 2.3 | 0.9 | 2000 | 7.94 | 200 | > 30 | – | – | – | – | – | –
C[C@H](N)Cn1ccc2c(Cl)c(F)ccc21 | 2.7 | 1 | 316 | 1.26 | 39.8 | > 30 | – | -97 | – | – | – | –
CC(N)Cn1ccc2c1-c1cc(F)ccc1C2 (stereo not given) | 1.5 | 1 | 631 | 3.16 | 200 | > 30 | – | – | – | – | – | –
Cc1ccc2ccn(CC(C)N)c2c1 (stereo not given) | 3.3 | 0.9 | 7940 | 15.8 | 794 | > 30 | – | – | – | – | – | –
CC(N)Cn1ccc2cc(Cl)c(F)cc21 (stereo not given) | 1 | 1 | 398 | 2 | 39.8 | 15 | – | -88 | – | – | – | –
C[C@@H](N)Cn1ccc2cc(F)c(Cl)cc21 | 2.1 | 1 | 3160 | 10 | 79.4 | > 30 | – | – | – | – | – | –
CC(N)Cn1ccc2c1-c1cc(Br)ccc1C2 (stereo not given) | > 10 | 1 | 2510 | 3.98 | 100 | – | – | – | – | – | – | –
Cc1ccc2c(c1)-c1c(ccn1CC(C)N)C2 (stereo not given) | > 10 | 1 | 501 | 7.94 | 63.1 | – | – | – | – | – | – | –
Cc1cccc2c1ccn2CC(C)N (stereo not given) | 3.2 | 0.6 | 2510 | 6.31 | 100 | > 30 | – | – | – | – | – | –
C[C@H](N)Cn1ccc2cc(F)c(F)cc21 | 0.3 | 1 | 200 | 1 | 100 | 10 | – | -73 | – | – | – | –
CC(N)Cn1ccc2c1-c1cc(F)ccc1C2(C)C (stereo not given) | 2.7 | 1 | 200 | 5.01 | 31.6 | > 30 | – | – | – | – | – | –
Cc1ccc2c(ccn2CC(C)N)c1 (stereo not given) | > 10 | 0.9 | 2510 | 63.1 | 794 | – | – | – | – | – | – | –
C[C@@H](N)Cn1ccc2cc(F)c(F)cc21 | 2.7 | 1 | 126 | 3.98 | 100 | 30 | – | – | – | – | – | –

Structure (SMILES) | ED50 [1] [mg/kg] | Efficacy [2] | EC50 [3] [nM] | Ki [4] [nM] | Ki [5] [nM] | ED50 [6] [mg/kg] | Max suppression (Rattus norvegicus [7]) [%] | Max suppression (Rattus norvegicus [8]) [%] | Max suppression (Rattus norvegicus [9]) [%] | Max suppression (Rattus norvegicus [10]) [%] | Log EC50 [11] | ED50 [12]
COc1cccc2c1-c1c(ccn1CC(C)N)C2 (stereo not given) | > 10 | 0.7 | 6310 | 12.6 | 398 | – | – | – | – | – | – | –
C[C@H](N)Cn1ccc2cc(F)c(Cl)cc21 | 0.5 | 1 | 200 | 1.26 | 31.6 | 5.5 | – | – | -90 | – | – | –
Cc1ccc2c(c1)-c1c(ccn1CC(C)N)C2(C)C (stereo not given) | 0.9 | 1 | 200 | 3.16 | 100 | 10 | – | – | -76 | – | – | –
CC(N)Cn1ccc2c1-c1cc(Cl)ccc1C2 (stereo not given) | 2.7 | 0.8 | 2510 | 3.98 | 200 | > 30 | – | – | – | – | – | –
CNCCC(Oc1ccc(C(F)(F)F)cc1)c1ccccc1 (stereo not given) [FLUOXETINE] | – | – | – | – | – | – | – | – | – | -11 | – | –
COc1cccc2c1Cc1ccn(CC(C)N)c1-2 (stereo not given) | > 10 | – | – | 100 | 3160 | – | – | – | – | – | inactive | –
COc1ccc2c(c1)-c1c(ccn1CC(C)N)C2 (stereo not given) | 0.6 | 1 | 398 | 1 | 126 | 11 | – | – | -79 | – | – | –
COc1ccc2c(c1)-c1c(ccn1C[C@@H](C)N)C2 | 2 | 0.8 | 7940 | 3.98 | 126 | > 30 | – | – | – | – | – | –
CC(N)Cc1c[nH]c2ccc(F)cc12 (stereo not given) | 0.8 | 0.9 | 158 | 10 | 63.1 | 9.9 | -96 | – | – | – | – | –
COc1ccc2c(c1)Cc1ccn(CC(C)N)c1-2 (stereo not given) | > 10 | 1 | 2000 | 12.6 | 398 | – | – | – | – | – | – | –
COc1ccc2c(ccn2CC(C)N)c1 (stereo not given) | > 10 | 0.3 | 10000 | 794 | – | – | – | – | – | – | – | –
COc1ccc2c(c1)-c1c(ccn1C[C@H](C)N)C2 | 1.2 | 1 | 251 | 1 | 126 | 10 | -97 | – | – | – | – | –
C[C@@H](N)Cn1ccc2c(Cl)c(F)ccc21 | 3.3 | 0.9 | 794 | 1.26 | 10 | – | – | – | – | – | – | inactive
CC(N)Cn1ccc2c(F)cccc21 (stereo not given) | > 10 | 0.7 | 1260 | 7.94 | 158 | – | – | – | – | – | – | –
CC(N)Cn1ccc2cc(F)ccc21 (stereo not given) | 1 | 1 | 1580 | 6.31 | 158 | 2.7 | – | -97 | – | – | – | –
CC(N)Cn1ccc2ccc(F)cc21 (stereo not given) | 0.3 | 1 | 631 | 3.98 | 251 | > 30 | – | – | – | – | – | –
